Assay results from ChEMBL document CHEMBL1926522, “PEG-SO(3)H catalyzed synthesis and cytotoxicity of α-aminophosphonates” (Eur J Med Chem, 2012).

Experiments:
[1] = test system: COLO 205; test: Growth inhibition of human COLO205 cells at 1 uM after 24 hrs by MTT assay relative to control; assay type: functional; details: COLO 205, 24 h, read-out: GI
Method in brief: (§1)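 Exponentially growing cells in RPMI-1640 with 10% heat-inactivated FBS, 37 °C, 5% CO2. Treated 24 h at the single stated concentration. MTT (5 mg/mL in PBS) added for 2 h at 37 °C, then DMSO. Percent proliferation inhibition was calculated versus control. Independent experiments in duplicate, values averaged from two determinations.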

[2] = test system: K562; test: Growth inhibition of human K562 cells at 10 uM after 24 hrs by MTT assay relative to control; assay type: functional; details: K562, 24 h, read-out: GI; method in brief: as §1
[3] = Growth inhibition of human HEK293 cells at 1 uM after 24 hrs by MTT assay relative to control; assay type: cell-based; details: read-out: GI; method in brief: as §1
[4] = test system: COLO 205; test: Growth inhibition of human COLO205 cells at 10 uM after 24 hrs by MTT assay relative to control; assay type: functional; details: COLO 205, 24 h, read-out: GI; method in brief: as §1
[5] = test system: K562; test: Cytotoxicity against human K562 cells after 24 hrs by MTT assay; assay type: functional, cell-based; details: K562, 24 h
Method in brief: (§2)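 Cells from NCCS Pune, grown in RPMI-1640 with 10% heat-inactivated FBS, penicillin/streptomycin and glutamine at 37 °C, 5% CO2. Cells were washed with PBS and exposed for 24 h, first at 1, 10 and 100, then at 2–64. MTT (5 mg/mL in PBS) added for 2 h, then DMSO. IC50 read graphically from concentration vs % inhibition plot. Each point is the average of two determinations.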

[6] = test system: COLO 205; test: Cytotoxicity against human COLO205 cells after 24 hrs by MTT assay; assay type: functional, cell-based; details: COLO 205, 24 h; method in brief: as §2
[7] = Growth inhibition of human HEK293 cells at 10 uM after 24 hrs by MTT assay relative to control; assay type: cell-based; details: read-out: GI; method in brief: as §1
[8] = test system: K562; test: Growth inhibition of human K562 cells at 1 uM after 24 hrs by MTT assay relative to control; assay type: functional; details: K562, 24 h, read-out: GI; method in brief: as §1
[9] = Lipophilicity, log P of the compound; assay type: physicochemical; details: octanol/water

logP [9] | Compound | inhibition of growth at 1 µM [1] | inhibition of growth at 10 µM [2] | inhibition at 24 h, 1 µM [3] | inhibition of growth at 10 µM [4] | IC50 [5] | IC50 [6] | inhibition at 24 h, 10 µM [7] | inhibition of growth at 1 µM [8]
 | CCOP(=O)(OCC)C(Nc1nc2ccccc2s1)c1ccc(-c2ccncc2)cc1 (configuration not stated) | 36.6% | 15.7% | 2.5% | 41% | 35 µM | 15 µM | 2.5% | 0%
 | CCOP(=O)(OCC)C(Nc1ccncc1)c1ccc(-c2ccncc2)cc1 (configuration not stated) | 14% | 15.7% | 0.5% | 53.4% | 32 µM | 10 µM | 1.9% | 0%
 | CCOP(=O)(OCC)C(Nc1cccc([N+](=O)[O-])c1)c1ccc(-c2ccncc2)cc1 (configuration not stated) | 39.5% | 25.8% | 0% | 41.1% | 20 µM | 14 µM | 1.2% | 0%
 | CCOP(=O)(OCC)C(Nc1nccs1)c1ccc(-c2ccncc2)cc1 (configuration not stated) | 37.1% | 24% | 1% | 47.9% | 24 µM | 10 µM | 2.5% | 0%
 | CCOP(=O)(OCC)C(Nc1nc2ccc([N+](=O)[O-])cc2s1)c1ccc(-c2ccncc2)cc1 (configuration not stated) | 34.4% | 18.9% | 0% | 48.1% | 31 µM | 10 µM | 0.3% | 0.9%
 | CCOP(=O)(OCC)C(Nc1ccccc1)c1ccc(-c2ccncc2)cc1 (configuration not stated) | 18.1% | 0% | 0% | 31% | > 100 µM | 18 µM | 0% | 0%
 | CCOP(=O)(OCC)C(Nc1ccc(Cl)c([N+](=O)[O-])c1)c1ccc(-c2ccncc2)cc1 (configuration not stated) | 35% | 24.9% | 1.2% | 45.1% | 19 µM | 12 µM | 3.4% | 14.3%
 | CCOP(=O)(OCC)C(Nc1ccc(F)c(Cl)c1)c1ccc(-c2ccncc2)cc1 (configuration not stated) | 44.5% | 26.2% | 0.2% | 47% | 22 µM | 10 µM | 1.2% | 26%
4.55 | CCOP(=O)(OCC)C(NCc1cccnc1)c1ccc(-c2ccncc2)cc1 (configuration not stated) | 27.6% | 48.4% | 3.1% | 60.1% | 10 µM | 8 µM | 3.6% | 26%
5.72 | CCOP(=O)(OCC)C(Nc1cccc(Br)c1)c1ccc(-c2ccncc2)cc1 (configuration not stated) | 31.3% | 53.8% | 1% | 71.6% | 10 µM | 5 µM | 2.3% | 41.7%
